The results in this text go back to ChEMBL document CHEMBL3414472, “Synthesis, SAR, and series evolution of novel oxadiazole-containing 5-lipoxygenase activating protein inhibitors: discovery of 2-[4-(3-{(r)-1-[4-(2-amino-pyrimidin-5-yl)-phenyl]-1-cyclopropyl-ethyl}-[1,2,4]oxadiazol-5-yl)-pyrazol-1-yl]-N,N-dimethyl-acetamide (BI 665915)” (J Med Chem, 2015).

For data set [1], the target named is T1, Leukotriene A-4 hydrolase (Homo sapiens) (UniProt P09960).
T1 sequence (whole entry): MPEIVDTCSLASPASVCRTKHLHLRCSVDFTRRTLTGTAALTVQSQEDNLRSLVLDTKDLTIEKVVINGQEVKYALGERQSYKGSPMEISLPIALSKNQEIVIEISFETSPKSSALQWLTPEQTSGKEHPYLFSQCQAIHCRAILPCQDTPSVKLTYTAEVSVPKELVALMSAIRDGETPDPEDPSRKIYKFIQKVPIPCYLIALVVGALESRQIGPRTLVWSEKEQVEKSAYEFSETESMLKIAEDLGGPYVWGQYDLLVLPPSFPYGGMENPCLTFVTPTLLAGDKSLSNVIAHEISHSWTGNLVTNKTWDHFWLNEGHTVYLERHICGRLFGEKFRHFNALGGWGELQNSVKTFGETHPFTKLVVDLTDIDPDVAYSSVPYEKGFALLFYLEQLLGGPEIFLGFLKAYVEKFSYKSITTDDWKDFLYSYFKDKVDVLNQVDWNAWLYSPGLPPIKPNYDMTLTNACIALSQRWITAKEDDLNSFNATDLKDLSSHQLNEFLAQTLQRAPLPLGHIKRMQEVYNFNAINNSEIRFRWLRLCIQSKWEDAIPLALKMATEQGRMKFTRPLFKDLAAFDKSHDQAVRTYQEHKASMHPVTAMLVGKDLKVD
Description: Inhibition of LTA4 hydrolase (unknown origin) at 10 uM relative to control.

In data set [2] the target is Leukotriene B4 receptor 1 (Homo sapiens) (UniProt Q15722). Description: Inhibition of BLT1 (unknown origin) at 10 uM relative to control.
The target of data set [3] is T2, Leukotriene B4 receptor 2 (Homo sapiens) (UniProt Q9NPC1).
T2 sequence (whole entry): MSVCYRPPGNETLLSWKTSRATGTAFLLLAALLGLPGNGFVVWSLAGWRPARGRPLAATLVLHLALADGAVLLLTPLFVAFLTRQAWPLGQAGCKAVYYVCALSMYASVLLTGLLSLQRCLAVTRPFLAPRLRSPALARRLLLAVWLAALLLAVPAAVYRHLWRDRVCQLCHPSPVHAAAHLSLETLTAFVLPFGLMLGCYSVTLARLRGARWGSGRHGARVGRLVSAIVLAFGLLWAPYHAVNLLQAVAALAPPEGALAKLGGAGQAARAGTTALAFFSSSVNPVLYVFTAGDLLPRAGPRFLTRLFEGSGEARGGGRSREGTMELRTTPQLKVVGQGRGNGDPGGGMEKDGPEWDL
Description: Inhibition of BLT2 (unknown origin) at 10 uM relative to control.

A short description of data set [4]: Clearance in human hepatocytes at 1 uM measured over 6 hrs by LC/MS analysis relative to hepatic blood flow. The data set is classed as ADME, cell-based, Liver, Hepatocyte. As to conditions: read-out: CLH. An outline of the steps: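 Cryopreserved human hepatocytes (1 million cells/mL) incubated with compound (1 µM) at 37 °C; compound remaining measured by LC/MS over duplicate 6-timepoint curves (0 to 6 h). The slope is taken from ln % remaining versus time. Clearance is expressed as percent of hepatic blood flow.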

Data set [5] in a line: Mean residence time in dog at 1 mg/kg, iv. Type of data set: ADME, organism-based, Canis lupus familiaris. Also on record: dose 1 mg/kg, route intravenous. Particulars: in vivo. Put shortly: (§1)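 iv 1 mg/kg in 70 % PEG; po 10 mg/kg as suspension in 0.5 % methyl cellulose/0.015 % Tween. Blood sampled at 11 timepoints (0, 5, 15, 30 min, 1, 2, 4, 6, 8, 12, 24 h) per dose; mean of n = 3. Clearance expressed as percent of hepatic blood flow.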

Data set [6] in a line: Oral bioavailability in dog at 10 mg/kg. The data set is classed as ADME, organism-based, Canis lupus familiaris. Particulars: in vivo. An outline of the steps:
as §1

Data set [7] can be described thus: Volume of distribution at steady state in cynomolgus monkey at 1 mg/kg, iv and 10 mg/kg, po. Type of data set: ADME, organism-based, Macaca fascicularis. As to conditions: in vivo, read-out: Vdss. An outline of the steps: as §1
Data set [8] can be described thus: Plasma concentration in C57BL/6 mouse at 1 mg/kg, po after 2 hrs. Type of data set: ADME, organism-based. Also on record: dose 1 mg/kg, route oral.
A short description of data set [9]: Plasma concentration in C57BL/6 mouse at 30 mg/kg, po after 2 hrs. The data set is classed as ADME, organism-based. The arrangement: dose 30 mg/kg, route oral.
Data set [10] deals with Mus musculus. Briefly: In vivo inhibition of FLAP in C57BL/6 mouse assessed as LTB4 production in calcimycin-stimulated whole blood at 10 mg/kg, po after 2 hrs by ELISA (reference value: 100 +/- 13.3%). Type of data set: functional. Also on record: scale not given: the % may be the effect or the level left. Background: In an ELISA, binding on a coated surface is turned into a signal by an enzyme label.

Data set [11] deals with T3, Arachidonate 5-lipoxygenase-activating protein (Homo sapiens, UniProt P20292).
T3 sequence (P20292 whole entry): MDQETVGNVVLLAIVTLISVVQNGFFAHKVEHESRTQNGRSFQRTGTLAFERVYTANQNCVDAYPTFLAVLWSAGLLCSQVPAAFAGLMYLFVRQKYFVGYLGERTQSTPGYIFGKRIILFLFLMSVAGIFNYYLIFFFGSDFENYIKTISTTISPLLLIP
Description: Inhibition of FLAP in calcimycin-stimulated human whole blood assessed as inhibition of LTB4 synthesis preincubated for 15 mins followed by calcimycin stimulation measured after 30 mins. Put shortly:
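Heparinized human volunteer blood preincubated with compound 15 min at 37 °C, 5 % CO2; calcimycin 100 µM final, 30 min at 37 °C; spun 2000 rpm 5 min at 4 °C. Supernatant LTB4 measured by HTRF competition (LTB4-XL665 plus anti-LTB4 cryptate, 2 h room temperature). Geometric mean (n ≥ 3) of duplicate 10-point curves.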

The target in data set [12] is Cytochrome P450 2D6 (Homo sapiens, UniProt P10635). Briefly: Inhibition of CYP2D6 in human liver microsomes using dextromethorphan as substrate preincubated for 10 mins followed by NADPH addition measured after 6 mins. The data set is classed as ADME. Put shortly: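 Human liver microsomes (0.05 mg/mL protein) with cocktail substrates: 4 µM diclofenac (2C9), 3 µM dextromethorphan (2D6), 2.5 µM midazolam (3A4). Compound in 0.1 M potassium phosphate pH 7.4 preincubated 10 min at 37 °C; NADPH added, reaction 6 min at 37 °C.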
(In general: Liver microsomes are a subcellular fraction often used to study metabolism.)

Data set [13] addresses T4, Arachidonate 5-lipoxygenase-activating protein (Mus musculus, UniProt P30355).
T4 sequence (P30355 whole entry): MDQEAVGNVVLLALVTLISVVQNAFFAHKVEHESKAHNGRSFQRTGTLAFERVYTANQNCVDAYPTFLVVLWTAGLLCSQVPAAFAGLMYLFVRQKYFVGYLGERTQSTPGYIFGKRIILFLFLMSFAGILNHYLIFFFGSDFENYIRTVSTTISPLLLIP
Briefly: Inhibition of FLAP in calcimycin-stimulated mouse whole blood assessed as inhibition of LTB4 synthesis preincubated for 15 mins followed by calcimycin stimulation measured after 30 mins. Put shortly:
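Mouse whole blood run by the same protocol as the human whole blood LTB4 assay (compound 15 min at 37 °C, 100 µM final calcimycin 30 min, HTRF LTB4 read-out). Geometric mean (n ≥ 3) of duplicate 8-point curves.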

Data set [14] can be described thus: Metabolic stability in human liver microsomes at 1 uM preincubated for 10 mins followed by NADPH addition measured over 60 mins by LC/MS analysis relative to hepatic blood flow. The data set is classed as ADME. Particulars: read-out: Stability. An outline of the steps: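 Human liver microsomes (1 mg/mL protein) with test compound at 1 µM, preincubated 10 min at 37 °C before adding NADPH. Remaining compound followed over a 0–60 min time course, as duplicate 8-timepoint curves. The slope of ln(% remaining) against time gives clearance, expressed as percent of hepatic blood flow.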

Sequence of Leukotriene B4 receptor 1 (Homo sapiens) (Q15722 whole entry): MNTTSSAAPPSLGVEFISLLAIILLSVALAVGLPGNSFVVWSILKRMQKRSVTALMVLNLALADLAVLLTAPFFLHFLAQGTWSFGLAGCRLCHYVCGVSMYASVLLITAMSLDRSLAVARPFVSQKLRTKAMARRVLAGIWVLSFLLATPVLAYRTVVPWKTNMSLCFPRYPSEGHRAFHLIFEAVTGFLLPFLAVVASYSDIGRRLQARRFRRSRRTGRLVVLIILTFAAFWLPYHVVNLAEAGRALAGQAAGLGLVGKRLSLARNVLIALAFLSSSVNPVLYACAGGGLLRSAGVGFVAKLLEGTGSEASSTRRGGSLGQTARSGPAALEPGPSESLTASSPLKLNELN
Sequence of Cytochrome P450 2D6 (P10635 whole entry): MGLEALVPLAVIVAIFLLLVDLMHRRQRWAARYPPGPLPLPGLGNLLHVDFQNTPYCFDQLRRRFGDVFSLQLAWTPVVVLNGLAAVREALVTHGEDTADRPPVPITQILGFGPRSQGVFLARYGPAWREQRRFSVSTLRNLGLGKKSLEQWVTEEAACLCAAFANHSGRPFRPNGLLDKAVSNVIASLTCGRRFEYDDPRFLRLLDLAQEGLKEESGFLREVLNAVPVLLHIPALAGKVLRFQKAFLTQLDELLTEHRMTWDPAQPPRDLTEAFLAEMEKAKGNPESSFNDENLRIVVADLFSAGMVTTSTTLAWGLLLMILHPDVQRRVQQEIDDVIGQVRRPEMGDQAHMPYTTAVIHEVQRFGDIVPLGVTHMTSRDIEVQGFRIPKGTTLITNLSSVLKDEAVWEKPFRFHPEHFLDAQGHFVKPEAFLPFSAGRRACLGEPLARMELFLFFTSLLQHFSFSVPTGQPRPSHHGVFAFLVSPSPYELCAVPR

One may read the inhibition as how much of the control response was suppressed. In general, MRT refers to the average time that molecules of a dose stay in the body. By bioavailability is commonly meant dose-corrected exposure relative to a reference, in per cent. As usually defined, the IC50 is the concentration that inhibits the measured activity by half. As to `CN(C)C(=O)Cn1cc(-c2nc([C@@](C)(c3ccc(-c4cnc(N)nc4)cc3)C3CC3)no2)cn1` [BI 665915], the inhibition in data set [1], in data set [2] and in data set [3] was below 50% throughout. Further, the hepatic extraction ratio at 6 h, 1 µM in data set [4] amounted to 0.41. Also, in [5], the MRT is 23 h. For the same molecule, the bioavailability in data set [6] was found to be 58%. The Vd in data set [7] is 0.5 L/kg. Also, the concentration at 2 h in data set [8] is 1.7 µM; in data set [9], 20.7 µM. Besides, the Activity in data set [10] amounted to 35.2%. Also, the concentration for half-maximal inhibition (IC50) in [11] is 0.045 µM; in data set [12], above 30 µM; in data set [13] it was 4.8 µM. In data set [14], the hepatic extraction ratio at 1 h, 1 µM came to 0.33.
